INS-1E rescue = preserves ATP levels in cytokine-treated INS-1E cells. AID 488910. INS-1E cytokine-induced death, ATP luminescence, 48 h; normalised: neutral wells 0, positive control 100. protection from cytokine-induced ATP loss, % at 10 µM. 0.1% of 20,000 active;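 active = mean replicate protection from cytokine-induced ATP loss at least 50% and at least 75% of replicates each reaching 50%; inconclusive = meets only one of the two criteria, mean or replicate share; inactive = fails both the mean and replicate share criteria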
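Assay system: INS-1E rat insulinoma cells. Amount: 8000 cells per well. Medium: phenol-red-free RPMI with 5% fetal bovine serum. Reagent: IL-1β, TNF-α and IFN-γ cytokine mix. Doses: one compound concentration, pin transfer. Schedule: 48 h co-treatment, 10 min post-lysis read. Detection: CellTiter-Glo luminescence measuring cellular ATP.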
A1 apoptosis 2 = blocks A1, raising caspase activity; AID 2465; caspase activation, % (concentration not given with the values); 24,000 tested, under 10 active; MEF A1-2A-BIM cells, caspase-Glo luminescence, 3 h; percent of clofoctol response, DMSO zero; in the data active = caspase activation above about 5.9%; inconclusive = no clear call, values can overlap the other calls; inactive = below about 2.2%
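Material: mouse embryonic fibroblasts co-expressing A1 and BIM (A1-2A-BIM), primed for A1 dependence / Quantity: 2500 cells/well / Buffer or medium: RPMI-1640 growth medium with 10% FBS / Doses: 50 nL compound per well, pinned / Schedule: 3 h compound exposure at 37 °C / Signal: Caspase-Glo luminescence (DEVD substrate) / Measure: Caspase-3/7 activation, seen as rise in luminescence signal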
T cruzi HTS = inhibitors of intracellular Trypanosoma cruzi. intracellular Trypanosoma cruzi in host cells, plate reader. AID 651903. 4.9% of 22,000 active. activity score (inhibition), % at 5.01 µM; in the data active = activity score above about 55%; inconclusive = no clear call, values can overlap the other calls;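 note: parasites and compound incubated about four days before reading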
Hits are given with their value; n = inactive; u = inconclusive; x = no result given. The entries come from a sample that favours hits as a whole.

SMILES | INS-1E rescue | A1 apoptosis 2 | T cruzi HTS
COc1ccc(/C=N/NC(=O)CCCCCCC(=O)Nc2ccccc2O)cc1O | n | n | n
O=C(NO)c1cccc(C(=O)N/N=C/c2ccccc2Br)c1 | n | n | n
C[C@@H]1CN([C@@H](C)CO)C(=O)c2cccc(NS(=O)(=O)c3ccc(Cl)cc3)c2O[C@@H]1CN(C)Cc1ccc(C(=O)Nc2ccccc2N)cc1 | n | x | n
C[C@@H]1CN([C@@H](C)CO)C(=O)c2cc(NS(=O)(=O)c3ccc(F)cc3)ccc2O[C@@H]1CN(C)Cc1ccc(Oc2ccccc2)cc1 | n | x | n
COc1ccc(CN(C)C[C@@H]2Oc3ccc(NS(=O)(=O)c4ccc(Cl)cc4)cc3CC(=O)N([C@H](C)CO)C[C@H]2C)cc1 | n | n | 68
C[C@@H]1CN([C@H](C)CO)C(=O)c2cccc(NC(=O)Nc3ccc(C(F)(F)F)cc3)c2O[C@@H]1CN(C)Cc1ccc(Cl)c(Cl)c1 | n | n | 85
C[C@H](CO)N1C[C@H](C)[C@H](CN(C)C(=O)Nc2cccc3ccccc23)Oc2ncc(C#Cc3ccc(C(F)(F)F)cc3)cc2C1=O | x | n | 85
Cc1noc(C)c1S(=O)(=O)Nc1ccc2c(c1)C(=O)N([C@H](C)CO)C[C@H](C)[C@H](CN(C)Cc1ccc(C(=O)Nc3ccccc3N)cc1)O2 | n | x | 79.0
C[C@H]1CN([C@@H](C)CO)C(=O)c2cccc(NC(=O)c3nc4ccccc4s3)c2O[C@@H]1CN(C)S(=O)(=O)c1ccc(F)cc1 | n | n | 67
O=C(N/N=C/c1c(F)c(F)c(F)c(F)c1F)c1ccccc1O | n | n | n
COC(=O)[C@]1(CO)N=C(c2ccc(OCCCO)cc2)O[C@@H]1c1ccccc1N=[N+]=[N-] | x | n | x
Cc1ccsc1/C=N\NC(=O)CCCCC(=O)NO | 59.0 | x | n
C[C@@H]1CN([C@@H](C)CO)C(=O)c2cccc(NC(=O)c3ccc(-c4nccs4)cc3)c2O[C@@H]1CN(C)C(=O)Nc1ccc(C(F)(F)F)cc1 | n | n | 66
C[C@@H]1CN([C@H](C)CO)C(=O)c2cccc(NC(=O)c3nc4ccccc4s3)c2O[C@@H]1CN(C)S(=O)(=O)c1ccc(Cl)cc1 | n | n | n
C[C@@H]1CN([C@@H](C)CO)C(=O)Cc2cc(NC(=O)C3CC3)ccc2O[C@@H]1CN(C)Cc1ccc(C(F)(F)F)cc1 | n | n | n
COc1cccc(S(=O)(=O)N(C)C[C@@H]2Oc3ncc(-c4cc5ccccc5o4)cc3C(=O)N([C@H](C)CO)C[C@@H]2C)c1 | x | x | n
C[C@@H]1CN([C@H](C)CO)C(=O)c2cccc(NS(=O)(=O)c3ccc(F)cc3)c2O[C@@H]1CN(C)Cc1ccc(C(=O)Nc2ccccc2N)cc1 | n | n | 60
COC(=O)[C@H]1N=C(c2ccc(OCCCO)cc2)O[C@H]1c1ccccc1N=[N+]=[N-] | x | n | x
O=C(O)C1=C[C@H](c2ccc3c(c2)Cc2ccccc2-3)C[C@H](OCc2ccc(CO)cc2)O1 | x | n | x
C[C@@H]1CN([C@@H](C)CO)C(=O)Cc2cc(NC(=O)Nc3ccc(C(F)(F)F)cc3)ccc2O[C@@H]1CN(C)Cc1ccc2c(c1)OCO2 | n | x | 58.3
C[C@@H]1CN([C@H](C)CO)C(=O)c2cc(NC(=O)Nc3ccccc3)ccc2O[C@@H]1CN(C)Cc1ccc(C(F)(F)F)cc1 | x | x | n
COC(=O)CCCCCCC(=O)N/N=C/c1ccc2ccccc2n1 | n | n | n
C[C@@H]1CN([C@H](C)CO)C(=O)Cc2cc(NS(=O)(=O)c3ccc(Cl)cc3)ccc2O[C@H]1CN(C)Cc1ccccc1 | n | x | 72.6
C[C@@H]1CCCCO[C@@H](CN(C)Cc2ccc(C(=O)Nc3ccccc3N)cc2)[C@@H](C)CN([C@H](C)CO)C(=O)c2cc(NS(=O)(=O)c3ccc(Cl)cc3)ccc2O1 | n | n | 78
CC1(C)COC(CCC/C=N/NC(=O)CCCCCC(=O)O)OC1 | n | x | n
SMILES | INS-1E rescue | A1 apoptosis 2 | T cruzi HTS
O=S(=O)(NCCCO)c1ccc(Br)cc1 | x | n | x
C[C@H]1CN([C@@H](C)CO)C(=O)c2cccc(NC(=O)NC3CCCCC3)c2O[C@@H]1CN(C)C(=O)Nc1ccc(C(F)(F)F)cc1 | n | n | n
C[C@@H]1CN([C@H](C)CO)C(=O)c2cccc(NC(=O)Nc3ccc(C(F)(F)F)cc3)c2O[C@@H]1CN(C)C(=O)Nc1ccc2c(c1)OCO2 | n | n | n
CC1(C)COC(CCC/C=N/NC(=O)CCCCC(=O)NO)OC1 | n | n | n
O=c1[nH]c(=O)c2cc(Br)ccc2[nH]1 | x | n | x
Cc1ccc(S(=O)(=O)Nc2cccc3c2O[C@H](CN(C)Cc2ccc(C(=O)Nc4ccccc4N)cc2)[C@@H](C)CN([C@H](C)CO)C3=O)cc1 | x | n | x
C[C@@H]1CN([C@H](C)CO)C(=O)c2cc(NS(=O)(=O)c3ccc(Cl)cc3)ccc2O[C@H]1CN(C)Cc1ccc(C(F)(F)F)cc1 | n | n | n
Cc1noc(C)c1S(=O)(=O)Nc1ccc2c(c1)CC(=O)N([C@@H](C)CO)C[C@H](C)[C@H](CN(C)Cc1ccc(C(=O)Nc3ccccc3N)cc1)O2 | x | n | x
C[C@@H]1CN([C@@H](C)CO)C(=O)Cc2cc(NS(=O)(=O)c3cccs3)ccc2O[C@@H]1CN(C)Cc1ccc(C(=O)Nc2ccccc2N)cc1 | n | n | 62
COC(=O)CCCCCCC(=O)N/N=C/[C@H](O)[C@H](O)[C@@H](O)[C@@H](O)CO | n | n | n
C[C@H](CO)N1C[C@H](C)[C@H](CN(C)C(=O)Nc2ccc(F)cc2)OCCCC[C@H](C)Oc2ccc(NC(=O)Nc3ccc(C(F)(F)F)cc3)cc2C1=O | x | n | x
Cc1ccc(S(=O)(=O)Nc2ccc3c(c2)CC(=O)N([C@H](C)CO)C[C@@H](C)[C@H](CN(C)Cc2ccc(Cl)c(Cl)c2)O3)cc1 | n | x | 65
C[C@H](CO)N1C[C@H](C)[C@H](CN(C)Cc2ccc(C(=O)Nc3ccccc3N)cc2)Oc2ccc(NS(=O)(=O)c3cccs3)cc2C1=O | n | x | 65
Cc1nc(S(=O)(=O)NC[C@@H]2CCCN(Cc3cccc(OCCO)c3)C2)cn1C | x | n | x
C[C@H](CO)N1C[C@H](C)[C@@H](CN(C)Cc2ccc(C(=O)Nc3ccccc3N)cc2)Oc2c(cccc2N(C)C)C1=O | n | n | n
C[C@H](CO)N1C[C@H](C)[C@@H](CN(C)Cc2ccc(Cl)c(Cl)c2)Oc2ccc(NC(=O)Cc3cn(C)c4ccccc34)cc2C1=O | n | n | n
C[C@H](CO)N1C[C@H](C)[C@H](CN(C)Cc2ccc(Oc3ccccc3)cc2)Oc2ccc(NC(=O)Nc3ccc(C(F)(F)F)cc3)cc2CC1=O | n | n | 63.7
C[C@@H]1CN([C@@H](C)CO)C(=O)c2cc(NC(=O)Nc3ccc(C(F)(F)F)cc3)ccc2O[C@@H](C)CCCCO[C@@H]1CN(C)C(=O)C1CCCCC1 | x | n | x
C[C@@H]1CN([C@@H](C)CO)C(=O)c2cccc(NC(=O)c3ccncc3)c2O[C@H]1CN(C)C(=O)Nc1ccccc1 | n | n | n
C[C@@H]1CN([C@H](C)CO)C(=O)Cc2cc(NC(=O)Nc3ccc(C(F)(F)F)cc3)ccc2O[C@H]1CN(C)Cc1ccc2c(c1)OCO2 | n | n | n

Bioassay records deposited in PubChem BioAssay by Broad Institute.
